# Only some compounds are listed: those with a hit (about 6.4% of all), similar ones and a draw of the others.
# Jurkat viability = cytotoxicity toward Jurkat T cells, primary screen, cytotoxicity control, cell-based, Jurkat E6.1, 60K MLSMR library; AID 463, 2006; Jurkat E6.1 viability, ATP luminescence, 48 h; 1.2% of 56,000 active; inhibition, % at 4 µM;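 active = inhibition above the mean inhibition of all tested compounds plus 3 SD, cut at about 28% in these data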
# E coli WT exp = growth inhibitors of wild-type E. coli, primary screen, strain BW25113, expanded library, OD600; OD600 absorbance; growth inhibition, % at 100 µM; 0.15% of 98,000 active;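 active = growth inhibition above about 50% at one test dose, limit read from the data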;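 also: growth measured after 20 h incubation at 37 °C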
# HUVEC inhibit = inhibitors of HUVEC proliferation, primary screen, cell-based, 384-well. 1.1% of 86,000 active. AID 648, 2007. viability, % at 10 µM (by protocol). CellTiter-Glo luminescence, 72 h; active compounds read low;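 active = viability at or below 30%; inactive = viability above 30%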
# H69AR inhibit = proliferation blockers of H69AR lung cancer cells, primary screen, cell-based, human, 86K library. 6% of 85,000 active. H69AR lung tumor viability, ATP luminescence, 72 h; active compounds read low. viability, % at 10 µM;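 active = viability at or below 40%; inactive = viability above 40%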;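 also: multidrug resistant small cell line overexpressing MRP-1 efflux transporter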
# tolC growth inh = growth inhibitors of E. coli tolC mutant, primary screen, strain BW25113 ΔtolC::kan, 384-well | OD615 | growth inhibition, % at 10 µM (by protocol) | 2.2% of 65,000 active;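 active = growth inhibition at or above a cutoff equal to the mean over every tested compound plus 3 SD, cut at about 60% in these data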;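 also: growth measured after 20 h incubation at 37 °C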
#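 Test system – E. coli BW25113 ΔtolC::kan, tolC deletion mutant strain · Detection – OD at 615 nm · Buffer or medium – LB with kanamycin 50 µg/mL · Times – 20 h compound exposure of bacteria at 37 °C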
# Lung fibro prol = antiproliferative effect on LL 47 fibroblasts – human, LL 47 cells, CellTiter-Glo luminescence, primary screen; LL 47 human lung fibroblast viability, ATP luminescence; active compounds read low; viability, % at 10 µM; 1.1% of 85,000 active; AID 719, 2007;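 active = viability at or below 50% in the single dose screen; inactive = viability above 50%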;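 also: compound exposure lasted 72 h before the ATP readout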
#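 Signal: luminescent ATP detection, CellTiter-Glo; assay system: LL 47 human lung fibroblasts; input: 1,150 cells/well; incubation: overnight cell rest, 72 h compound treatment at 37 °C; measure: % viability versus median cells-only luminescence; medium: IMEM growth medium with 15% fetal bovine serum; dosing: compound addition at 0.1% DMSO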
# Numbers stand for hits; n = inactive; x = no result shown.
SMILES,Jurkat viability,E coli WT exp,HUVEC inhibit,H69AR inhibit,tolC growth inh,Lung fibro prol
Cc1cccc(N2CCN(C(=O)c3ccncc3)CC2C)c1 (stereo not drawn),n,n,n,29,n,n
CCN1CCN(c2cc(C)c3cc(NC(=O)c4ccc(Br)o4)ccc3n2)CC1,x,n,4.5,n,n,43
CCCN1C(=O)C(Cc2nc3ccccc3c(=O)n2C)c2ccccc21 (stereo not drawn),x,n,n,33,x,n
COCCn1c(COc2ccc(C)cc2)nc2ccccc21,n,n,n,n,n,n
O=S(=O)(NC1CCCCCC1)c1ccc(Br)s1,x,x,n,n,x,n
C=CCn1c(SCC(=O)Nc2nc(C)cs2)nnc1C(NC(=O)c1ccccc1)C(C)C (stereo not drawn),x,x,n,14,x,n
COC(=O)c1sccc1NC(=O)C1C2C=CC(O2)C1C(=O)O (stereo not drawn),n,n,n,n,n,n
CN1CCN(c2ccccc2NC(=O)c2ccc(OCc3ccccc3)cc2)CC1,n,n,17,x,n,n
COC(=O)c1cccc(NC(=O)c2cccnc2)c1,x,n,n,n,x,n
CCN(CC)S(=O)(=O)c1cccc(C(=O)NC(C(=O)Nc2nnc(C)s2)C(C)C)c1 (stereo not drawn),x,n,n,n,x,n
Clc1ccc(CSc2nnc(-c3sccc3-n3cccc3)o2)cc1,x,n,x,x,x,x
COc1ccc(-c2oc3ncnc(NCCCN4CCOCC4)c3c2-c2ccc(OC)cc2)cc1,n,n,n,5.7,n,n
CCOc1ccc(C2C(C#N)=C(N)SC(N)=C2C#N)c(OCC)c1,n,n,x,x,n,x
CCc1cccc(NC(=O)CSCc2cc(=O)[nH][nH]2)c1,x,n,n,n,x,n
O=C(CCC1COc2ccccc2O1)Nc1ccc(Cl)cn1 (stereo not drawn),n,n,15,n,n,n
Cc1ccccc1N=C(NOCc1ccc(Cl)cc1Cl)c1nonc1N,x,n,n,9.2,x,n
O=C(NCCN1CCOCC1)c1cc(=O)[nH]c2ccc(Br)cc12,n,n,n,n,n,n
CC(C)OC(=O)c1cccc(NC(=O)c2ccccc2)c1,x,x,n,30.3,x,n
O=C(OC1CCCCC1)c1ccc(NC(=O)c2ccco2)cc1,n,n,n,n,96.2,n
O=S(=O)(NCc1ccncc1)c1ccc(Br)s1,94,n,n,n,n,n
c1ccc(-c2noc(-c3cccc4ccccc34)n2)nc1,n,n,n,37.9,n,n
CCn1cc(C(=O)N2CCn3c(nc4ccccc43)C2)c(=O)c2ccc(C)nc21,n,n,n,n,n,n
C=CCn1nnc2sc3c(c2c1=O)CCC(C)C3 (stereo not drawn),x,n,n,n,n,n
Cc1ccc(-n2c(-c3ccc(Br)cc3)c[n+]3c2CCc2ccc4cccnc4c2-3)cc1,x,78.0,13.9,2.8,x,21.1
COC(=O)Nc1ccc(=O)n(Cc2c(Cl)cccc2Cl)c1,x,n,x,x,x,x
SMILES,Jurkat viability,E coli WT exp,HUVEC inhibit,H69AR inhibit,tolC growth inh,Lung fibro prol
O=C1CC(N2CCN(c3ccccn3)CC2)C(=O)N1CC(c1ccccc1)c1ccccc1 (stereo not drawn),x,x,n,n,x,n
CCCNC(=O)c1c(NC(=O)C2COc3ccccc3O2)sc2c1CCCC2 (stereo not drawn),x,x,n,29.1,x,12.6
Cc1c(C(=O)N2CCc3ccccc3C2)sc2nc(-c3ccccc3)cn12,n,n,n,n,67,n
O=C(NCCCN1CCOCC1)c1c(O)c2cc(Br)cc(Br)c2[nH]c1=O,n,x,n,18,n,n
COc1cc2c(cc1NC(=O)CSc1nnc(Cc3cccs3)n1C)oc1ccccc12,n,n,n,3.9,n,n
CCN(CC)CCCN1C(=O)c2oc3ccccc3c(=O)c2C1c1cc(OC)ccc1OC (stereo not drawn),n,n,n,n,n,n
CC(=O)Nc1cccc(NC(=O)CSc2nnc(Cc3cccn3C)n2CCc2ccccc2)c1,n,n,n,n,n,n
C=CCNC(=O)C1CC(=O)N(c2ccc(OCC(=O)Nc3ccc(Cl)c(C(F)(F)F)c3)cc2)C1 (stereo not drawn),x,n,n,13.8,x,n
O=C(Nc1ccncc1)c1ccc2c(c1)C(=O)N(C1CCCCC1)C2=O,x,n,n,n,x,n
CC1(C)CC(=O)c2cn3nc(C(F)(F)F)nc3nc2C1,x,n,n,n,x,n
CCOC(=O)c1ccc2nc(NC(NC(C)=O)(C(=O)OC)C(F)(F)F)sc2c1 (stereo not drawn),x,n,x,x,n,x
COc1ccc(-c2csc3ncnc(NCCN4CCOCC4)c23)cc1,n,n,n,21,n,n
CS/C(=N\S(=O)(=O)c1ccc(Cl)cc1)c1ccccc1,x,n,x,x,x,x
O=C(Cn1cnc2c(cnn2-c2ccc(F)cc2)c1=O)NCc1ccco1,55,n,x,x,n,x
Cc1c(C(=O)N2CCOCC2)sc2nc(-c3ccccc3)cn12,n,n,n,n,n,n
COc1ccccc1CC(=O)Nc1ccc(-c2noc(COc3ccc(Br)cc3)n2)cc1,x,n,n,19,x,n
COc1ccccc1-c1cc(C(=O)Nc2cccnc2)no1,72.5,n,x,x,n,x
O=C(CSc1nc(-c2ccco2)cc(C(F)(F)F)n1)Nc1ccc2c(c1)OCO2,29,x,n,24,n,n
COC(=O)c1ccc(-c2nc3ccccc3o2)cc1,n,x,n,n,n,n
COc1cccc(NC(=O)c2nnn(CCc3ccccc3)c2N)c1,n,n,n,31.7,n,n
Cc1cccc2sc(NC(=O)CN(C)S(=O)(=O)c3ccc(Br)s3)nc12,x,n,n,n,92.3,n
CSc1nnc2c3ccccc3n(CCc3ccccc3)c2n1,37.0,n,n,n,n,n
C=CC[n+]1c(-c2ccc(OCC)cc2)csc1NNC(=O)Nc1ccccc1,x,n,n,n,x,n
COc1cccc(CNC(=O)CCNS(=O)(=O)c2cccs2)c1,x,n,n,n,n,n
N#CC1=C(N)SC(N)=C(C#N)C1c1cccc(O)c1,x,n,n,n,x,n
SMILES,Jurkat viability,E coli WT exp,HUVEC inhibit,H69AR inhibit,tolC growth inh,Lung fibro prol
Cc1nn(Cc2ccccc2Cl)c(C)c1C(=O)Nc1nnc(C2CC2)s1,47,n,n,n,n,n
CCCCCn1c(-c2ccco2)nc2nc3ccccc3nc21,n,n,n,n,76.9,n
N#Cc1ccc(CSc2nnc(-c3cccs3)n2-c2ccccc2)cc1,n,n,n,n,74,n
Cc1nc2nc(-c3ccc(Cl)cc3)[nH]n2c(=O)c1C,x,n,x,x,x,x
COc1ccc(C(=O)/C=C/c2cn(CN3CCN(C)CC3)c3ccccc23)cc1,x,n,n,22.1,x,n
Cc1cc(NC(=O)c2noc3c2CCCC3)nn1Cc1ccc(Cl)cc1,n,n,n,n,80.9,n
CN1CC(c2ccc(Cl)c(Cl)c2)[C@@]2(COc3ccccc3C2=O)[C@@]12C(=O)Nc1ccccc12 (stereo partly drawn),x,n,x,x,x,x
O=C(/C=C/NNC(=O)c1ccccc1)c1ccc(Br)cc1,x,n,n,34,x,n

# Bioassay records (PubChem BioAssay)
